How the values were obtained:
[1] = Acute toxicity in Albino rat; assay type: organism-based; conditions: in vivo
[2] = Antioxidant activity assessed as superoxide anion scavenging activity by NBT reduction method; assay type: functional; set-up: concentration or dose not given beside the values
In short: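 Superoxide was generated by […]xanthine oxidase. Sample in 100 mM phosphate buffer (pH ~7.0) with xanthine oxidase (1.65 × 10^-2 units/ml) and NBT at 25 °C. The reaction was started by adding xanthine and followed by NBT reduction absorbance. Scavenging % was calculated from the absorbance increase with sample versus without sample (control).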

HT-29 [3] = assay: Cytotoxicity against human HT-29 cells at 150 ug/ml after 12 hrs by neutral red assay; assay type: functional
In short: (§1)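 HT-29 cells (Korean Cell Line Bank) were kept in DMEM with 10% FBS, penicillin and streptomycin at 37 °C under 5% CO2. Cells in 96-well plates were exposed to compounds for 12–48 h. The medium was replaced with fresh medium for neutral red uptake. Dye was extracted with 50% ethanol containing 50 mM sodium citrate (pH 4.2), and absorbance was read at 510 nm after 20 min.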

HT-29 [4] = assay: Cytotoxicity against human HT-29 cells at 100 ug/ml after 12 hrs by neutral red assay; assay type: functional; in short: as §1
[5] = Antioxidant activity assessed as superoxide anion scavenging activity by NBT reduction method relative to Vitamin C; assay type: functional; set-up: concentration or dose not given beside the values
HT-29 [6] = assay: Cytotoxicity against human HT-29 cells at 100 ug/ml after 24 hrs by neutral red assay; assay type: functional; in short: as §1
HT-29 [7] = assay: Cytotoxicity against human HT-29 cells at 50 ug/ml after 48 hrs by neutral red assay; assay type: functional; in short: as §1
HT-29 [8] = assay: Cytotoxicity against human HT-29 cells at 50 ug/ml after 24 hrs by neutral red assay; assay type: functional; in short: as §1
HT-29 [9] = assay: Cytotoxicity against human HT-29 cells at 100 ug/ml after 48 hrs by neutral red assay; assay type: functional; in short: as §1
HT-29 [10] = assay: Cytotoxicity against human HT-29 cells at 150 ug/ml after 24 hrs by neutral red assay; assay type: functional; in short: as §1
HT-29 [11] = assay: Cytotoxicity against human HT-29 cells at 50 ug/ml after 12 hrs by neutral red assay; assay type: functional; in short: as §1

| SMILES | LD50 [1] [mg/kg] | Activity [2] [%] | Activity (HT-29 [3]) [%] | Activity (HT-29 [4]) [%] | Activity [5] [%] | Activity (HT-29 [6]) [%] | Activity (HT-29 [7]) [%] | Activity (HT-29 [8]) [%] | Activity (HT-29 [9]) [%] | Activity (HT-29 [10]) [%] | Activity (HT-29 [11]) [%] |
| --- | --- | --- | --- | --- | --- | --- | --- | --- | --- | --- | --- |
| C[C@H]1[C@H](C)CC[C@]2(C(=O)O)CC[C@]3(C)C(=CC[C@@H]4[C@@]5(C)C[C@@H](O)[C@H](O)C(C)(C)[C@@H]5CC[C@]43C)[C@H]12 [COROSOLIC ACID] | 816 | – | – | – | – | – | – | – | – | – | – |
| COC(=O)[C@@]1(C)CC[C@]2(C)CC[C@]3(C)C(=CC(=O)[C@@H]4[C@@]5(C)C[C@H](O)[C@@H](O)C(C)(C)[C@@H]5CC[C@]43C)[C@@H]2C1 | 793 | 65.1 | 40 | 39 | 1.45 | 41 | 33 | 21 | 42 | 52 | 19 |
| COC(=O)[C@@]1(C)CC[C@]2(C)CC[C@]3(C)C(=CC(=O)[C@@H]4[C@@]5(C)C[C@H](N=[N+]=[N-])[C@@H](N=[N+]=[N-])C(C)(C)[C@@H]5CC[C@]43C)[C@@H]2C1 | 898 | 68.1 | 55 | 42 | 1.51 | 46 | 36 | 31 | 52 | 60 | 29 |
| COC(=O)[C@]12CC[C@@H](C)[C@H](C)[C@H]1C1=CC[C@@H]3[C@@]4(C)C[C@@H](N=[N+]=[N-])[C@H](N=[N+]=[N-])C(C)(C)[C@@H]4CC[C@@]3(C)[C@]1(C)CC2 | 825 | 69.1 | 61 | 44 | 1.54 | 48 | 40 | 35 | 55 | 66 | 33 |
| O=C1O[C@H]([C@@H](O)CO)C(O)=C1O | – | 45 | – | – | 1 | – | – | – | – | – | – |
| CC1(C)[C@H](O)[C@@H](O)C[C@]2(C)[C@H]3C(=O)C=C4[C@@H]5C[C@@](C)(C(=O)O)CC[C@]5(C)CC[C@@]4(C)[C@]3(C)CC[C@@H]12 | 656 | – | – | – | – | – | – | – | – | – | – |
| COC(=O)[C@]12CC[C@@H](C)[C@H](C)[C@H]1C1=CC[C@@H]3[C@@]4(C)C[C@@H](O)[C@H](O)C(C)(C)[C@@H]4CC[C@@]3(C)[C@]1(C)CC2 [COROSOLIC ACID METHYL ESTER] | 818 | 68 | 53 | 40 | 1.51 | 44 | 35 | 29 | 50 | 58 | 22 |
| COC(=O)[C@@]1(C)CC[C@]2(C)CC[C@]3(C)C(=CC(=O)[C@@H]4[C@@]5(C)C[C@H](N)[C@@H](N)C(C)(C)[C@@H]5CC[C@]43C)[C@@H]2C1 | 893 | 70.1 | 65 | 48 | 1.56 | 50 | 45 | 43 | 58 | 70 | 40 |
| COC(=O)[C@]12CC[C@@H](C)[C@H](C)[C@H]1C1=CC[C@@H]3[C@@]4(C)C[C@@H](N)[C@H](N)C(C)(C)[C@@H]4CC[C@@]3(C)[C@]1(C)CC2 | 836 | 74.2 | 70 | 56 | 1.65 | 60 | 50 | 47 | 62 | 75 | 44 |

— ChEMBL document CHEMBL1153883, “Cytotoxic, antioxidant activities and structure activity relationship of some newly synthesized terpenoidal oxaliplatin analogs” (Eur J Med Chem, 2009)
